# Measurements gathered from unrelated publications.
# Each line is one published result; the experiments were not run side by side.
# Target: Dual specificity mitogen-activated protein kinase kinase 5 (MAP2K5, Homo sapiens, UniProt Q13163)
# Residues used in one study (Q13163 1-448): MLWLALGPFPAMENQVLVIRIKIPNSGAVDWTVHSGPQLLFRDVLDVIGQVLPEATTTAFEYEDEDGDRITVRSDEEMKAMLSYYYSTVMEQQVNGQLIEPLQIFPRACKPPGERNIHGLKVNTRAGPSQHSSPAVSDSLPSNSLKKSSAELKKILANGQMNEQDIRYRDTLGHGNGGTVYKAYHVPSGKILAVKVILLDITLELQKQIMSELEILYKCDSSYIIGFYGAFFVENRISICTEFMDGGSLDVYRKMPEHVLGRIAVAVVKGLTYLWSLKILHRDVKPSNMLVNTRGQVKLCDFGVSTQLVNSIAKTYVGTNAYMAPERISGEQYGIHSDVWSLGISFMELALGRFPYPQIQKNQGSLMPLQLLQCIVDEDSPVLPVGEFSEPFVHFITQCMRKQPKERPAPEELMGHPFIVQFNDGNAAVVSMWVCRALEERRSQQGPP
SMILES,test,setting,remaining binding [%]
Cc1c[nH]c2nccc(Oc3c(F)cc(Nc4cc(Cl)nc(N)n4)cc3F)c12,"cell-free assay, competition with immobilised ligand",0.1 µM,82
O=C(c1ccc(Nc2ncc(Cl)c(-c3cc4ccccc4s3)n2)cc1)N1CCC(N2CCCC2)CC1,"binding, competition with immobilised ligand",1 µM,2.9
Cc1cnn2ncc(-c3ccnc(N(C)C)n3)c2c1,binding,1 µM,78
CC(=O)C1=C(C)N(c2cccc(C(F)(F)F)c2)C(=O)N[C@@H]1c1ccc(C#N)nc1,"cell-free assay, competition with immobilised ligand",1 µM,100
O=C(c1ccc(Nc2nccc(-c3cc4ccccc4s3)n2)cc1)N1CCC(N2CCCC2)CC1,"binding, competition with immobilised ligand",1 µM,16
CN1CCN(c2cnc3c(C4CCN(C(=O)c5ccc(OC(F)(F)F)cc5N)CC4)ncnc3c2)CC1,"cell-free assay, competition with immobilised ligand",1 µM,86
N[C@@H]1CCN(c2nccc(-c3cnn4ncccc34)n2)C1,binding,1 µM,97
O=C(Nc1c[nH]nc1C(=O)NC1CCNCC1)c1cc(F)cc(F)c1,"binding, competition with immobilised ligand",1 µM,100
O=C(NCCCN1CCOCC1)c1ccc(Nc2nccc(-c3cc4ccccc4s3)n2)cc1,"binding, competition with immobilised ligand",1 µM,36
CS(=O)(=O)N1CCCC(NC(=O)[C@H](CCC2CCCCC2)NC(=O)c2ccc(CNc3ncnc4c3nnn4-c3ccccc3)cc2)C1 (stereo partly shown),"cell-free assay, competition with immobilised ligand",0.1 µM,100
Nc1ncc2c(n1)-c1c([nH]c3ccc(C#CC4CC4)cc13)CCCC2,"binding, competition with immobilised ligand",1 µM,21
CN(C)c1nccc(-c2cnn3ncccc23)n1,binding,1 µM,68
CNC(=O)[C@@H]1CC[C@@H](n2c(-c3ccc4cnccc4c3)nc3ccc(C(=O)NCc4cccc(C(N)=O)c4)cc32)C1,"binding, competition with immobilised ligand",1 µM,53
c1cncc(-c2cccc(Nc3nccc(NC4CCCCC4)n3)c2)c1,"binding, competition with immobilised ligand",10 µM,23
FC(F)(F)Oc1cccc(-c2cnc3ccc(-c4ccncc4)nn23)c1,"cell-free assay, competition with immobilised ligand",5 µM,35
CN(C)c1nccc(-c2cnc3ncccn23)n1,binding,1 µM,48
C[C@@H]1CN(c2cc(-c3nn(C)c4ccc(OC5(C)CC5)cc34)ncn2)C[C@H](C)O1,"cell-free assay, competition with immobilised ligand",1 µM,93
c1cnn2ncc(-c3ccnc(N4CCC45COC5)n3)c2c1,binding,1 µM,30
CCCCN(CCCC)C(=O)CN1C[C@H](c2cc(OC)c3c(c2)OCO3)[C@@H](C(=O)O)[C@@H]1CC(C)(C)CCC,"cell-free assay, competition with immobilised ligand",1 µM,100
C[C@@H]1CCN(c2nccc(-c3cnn4ncccc34)n2)C1,binding,1 µM,71
N#Cc1ccc(Nc2ccc3[nH]c(=O)[nH]c3c2)c(Cl)c1,"cell-free assay, competition with immobilised ligand",1 µM,100
COc1cnc(Nc2cccc(S(N)(=O)=O)c2)nc1N1CCN(c2ccccc2)CC1,"binding, competition with immobilised ligand",1 µM,84
